In ChEMBL document CHEMBL3774372, “Design, physico-chemical properties and biological evaluation of some new N-[(phenoxy)alkyl]- and N-{2-[2-(phenoxy)ethoxy]ethyl}aminoalkanols as anticonvulsant agents” (Bioorg Med Chem, 2016) one finds Activity data, which are given here for two molecules.

Data set [1] deals with Rattus norvegicus. Briefly: Anticonvulsant activity in rat assessed as protection against maximal electric shock-induced seizures at 30 mg/kg, po measured after 0.5 hrs. It is filed as functional, organism-based. Summed up: (§1)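 Rats dosed ip or orally as 0.5% methylcellulose suspension; maximal electroshock at listed time. Protection = abolition of hindlimb tonic extension; 4 rats per group, scored protected/tested.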

Data set [2] relates to Rattus norvegicus. Briefly: Anticonvulsant activity in rat assessed as protection against maximal electric shock-induced seizures at 30 mg/kg, po measured after 1 hr. It counts as functional, organism-based. Summed up:
as §1

Data set [3] has as its system Mus musculus. Briefly: Anticonvulsant activity in mouse assessed as protection against maximal electric shock-induced seizures at 100 mg/kg, ip measured after […]. It counts as functional, organism-based.
The subject of data set [4] is Mus musculus. As to the kind of experiment: Anticonvulsant activity in mouse assessed as protection against 6 Hz psychomotor seizure at 100 mg/kg, ip after 2 hrs. It counts as functional, organism-based. Summed up:
(§2)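 Suspension in 0.5% methylcellulose given ip to mice; corneal stimulation with 0.2 ms monopolar rectangular pulses at 6 Hz for 3 s from a constant current device, mice restrained then released to observation cage. Protected if normal exploratory behaviour resumed within 10 s of stimulation. Scored as protected/tested, 4 mice per group.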

Data set [5] deals with Mus musculus. As to the kind of experiment: Neurotoxicity in mouse at 100 mg/kg, ip after 2 hrs by rotarod test. It is filed as toxicity, organism-based. The note with it: in vivo. A digest of the protocol:
(§3)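 Mice were dosed ip with compound suspended in 0.5% methylcellulose. Rotarod: a 1 in. knurled rod turning at 6 rpm. Neurotoxicity was scored as failure to stay on the rod for at least 1 min in each of three trials. Results are given as the number of animals affected out of the number tested.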
A general note: The rotarod test checks motor coordination on a turning rod.

The subject of data set [6] is Rattus norvegicus. As to the kind of experiment: Anticonvulsant activity in rat assessed as protection against maximal electric shock-induced seizures at 30 mg/kg, po measured after 2 hrs. It is filed as functional, organism-based. Summed up: as §1
Data set [7] has as its system Rattus norvegicus. Briefly: Anticonvulsant activity in rat assessed as protection against maximal electric shock-induced seizures at 30 mg/kg, po measured after 4 hrs. It counts as functional, organism-based. Summed up:
as §1

For data set [8], the system named is Rattus norvegicus. Briefly: Neurotoxicity in rat at 30 mg/kg, ip after […] by rotarod test. The note with it: in vivo. It is filed as toxicity, organism-based.
In data set [9] the test system is Rattus norvegicus. Briefly: Neurotoxicity in rat at 30 mg/kg, ip after 0.5 hrs by rotarod test. It counts as toxicity, organism-based. Conditions: in vivo.
Data set [10] concerns Rattus norvegicus. Briefly: Neurotoxicity in rat at 30 mg/kg, ip after 1 hr by rotarod test. It counts as toxicity, organism-based. Conditions: in vivo.
In data set [11] the test system is Rattus norvegicus. As to the kind of experiment: Neurotoxicity in rat at 30 mg/kg, ip after 2 hrs by rotarod test. It counts as toxicity, organism-based. The note with it: in vivo.
Data set [12] has as its system Rattus norvegicus. Briefly: Neurotoxicity in rat at 30 mg/kg, ip after 4 hrs by rotarod test. It is filed as toxicity, organism-based. The note with it: in vivo.
Data set [13] relates to Rattus norvegicus. As to the kind of experiment: Neurotoxicity in rat at 30 mg/kg, po after […] by rotarod test. It counts as toxicity, organism-based. Conditions: in vivo.
For data set [14], the system named is Rattus norvegicus. As to the kind of experiment: Neurotoxicity in rat at 30 mg/kg, po after 0.5 hrs by rotarod test. It is filed as toxicity, organism-based. Conditions: in vivo.
Data set [15] relates to Rattus norvegicus. As to the kind of experiment: Neurotoxicity in rat at 30 mg/kg, po after 1 hr by rotarod test. Conditions: in vivo. It counts as toxicity, organism-based.
Data set [16] concerns Rattus norvegicus. As to the kind of experiment: Neurotoxicity in rat at 30 mg/kg, po after 2 hrs by rotarod test. It is filed as toxicity, organism-based. The note with it: in vivo.
Data set [17] has as its system Rattus norvegicus. Briefly: Neurotoxicity in rat at 30 mg/kg, po after 4 hrs by rotarod test. It is filed as toxicity, organism-based. Conditions: in vivo.
Data set [18] relates to Mus musculus. As to the kind of experiment: Anticonvulsant activity in mouse assessed as protection against 6 Hz psychomotor seizure at 100 mg/kg, ip after 4 hrs. It is filed as functional, organism-based. Summed up: as §2
The test system of data set [19] is Mus musculus. As to the kind of experiment: Anticonvulsant activity in mouse assessed as protection against maximal electric shock-induced seizures at 100 mg/kg, ip measured after 0.5 hrs. It is filed as functional, organism-based. Summed up: (§4)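 Mice dosed ip with suspension in 0.5% methylcellulose; maximal electroshock applied at the listed time after dosing. Protection = abolition of hindlimb tonic extension component of seizure; reported as animals protected/animals tested.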

The subject of data set [20] is Mus musculus. Briefly: Anticonvulsant activity in mouse assessed as protection against maximal electric shock-induced seizures at 100 mg/kg, ip measured after 4 hrs. It counts as functional, organism-based. Summed up:
as §4

The subject of data set [21] is Mus musculus. As to the kind of experiment: Neurotoxicity in mouse at 100 mg/kg, ip after 1 hr by rotarod test. The note with it: in vivo. It is filed as toxicity, organism-based. Summed up:
as §3

For data set [22], the system named is Mus musculus. As to the kind of experiment: Neurotoxicity in mouse at 100 mg/kg, ip after 4 hrs by rotarod test. The note with it: in vivo. It is filed as toxicity, organism-based. A digest of the protocol:
as §3

Data set [23] has as its system Rattus norvegicus. Briefly: Anticonvulsant activity in rat assessed as protection against maximal electric shock-induced seizures at 30 mg/kg, ip measured after 2 hrs. It counts as functional, organism-based. Summed up:
as §1

Data set [24] deals with Rattus norvegicus. Briefly: Anticonvulsant activity in rat assessed as protection against maximal electric shock-induced seizures at 30 mg/kg, ip measured after 4 hrs. It is filed as functional, organism-based. A digest of the protocol:
as §1

The subject of data set [25] is Rattus norvegicus. As to the kind of experiment: Anticonvulsant activity in rat assessed as protection against maximal electric shock-induced seizures at 30 mg/kg, po measured after […]. It counts as functional, organism-based.
Data set [26] relates to Mus musculus. Briefly: Anticonvulsant activity in mouse assessed as protection against 6 Hz psychomotor seizure at 50 mg/kg, ip after 0.5 hrs. It counts as functional, organism-based. A digest of the protocol: as §2
Data set [27] relates to Mus musculus. As to the kind of experiment: Anticonvulsant activity in mouse assessed as protection against 6 Hz psychomotor seizure at 50 mg/kg, ip after 1 hr. It counts as functional, organism-based. A digest of the protocol: as §2
Data set [28] relates to Mus musculus. Briefly: Anticonvulsant activity in mouse assessed as protection against 6 Hz psychomotor seizure at 50 mg/kg, ip after 2 hrs. It is filed as functional, organism-based. Summed up: as §2
The test system of data set [29] is Mus musculus. As to the kind of experiment: Anticonvulsant activity in mouse assessed as protection against 6 Hz psychomotor seizure at 50 mg/kg, ip after 4 hrs. It counts as functional, organism-based. A digest of the protocol: as §2
Data set [30] deals with Mus musculus. Briefly: Neurotoxicity in mouse at 50 mg/kg, ip after 0.5 hrs by rotarod test. It counts as toxicity, organism-based. Conditions: in vivo. A digest of the protocol: as §3
In data set [31] the test system is Mus musculus. As to the kind of experiment: Neurotoxicity in mouse at 50 mg/kg, ip after 1 hr by rotarod test. It is filed as toxicity, organism-based. Conditions: in vivo. Summed up:
as §3

Data set [32] deals with Mus musculus. As to the kind of experiment: Neurotoxicity in mouse at 50 mg/kg, ip after 2 hrs by rotarod test. It is filed as toxicity, organism-based. Conditions: in vivo. A digest of the protocol: as §3
Data set [33] concerns Mus musculus. Briefly: Neurotoxicity in mouse at 50 mg/kg, ip after 4 hrs by rotarod test. It is filed as toxicity, organism-based. The note with it: in vivo. A digest of the protocol:
as §3

In data set [34] the test system is Mus musculus. Briefly: Neurotoxicity in mouse at 100 mg/kg, ip after […] by rotarod test. It counts as toxicity, organism-based. Conditions: in vivo.
In data set [35] the test system is Mus musculus. Briefly: Anticonvulsant activity in mouse assessed as protection against maximal electric shock-induced seizures at 100 mg/kg, ip measured after 1 hr. It is filed as functional, organism-based. Summed up: as §4
For data set [36], the system named is Mus musculus. As to the kind of experiment: Neurotoxicity in mouse at 100 mg/kg, ip after 0.5 hrs by rotarod test. The note with it: in vivo. It counts as toxicity, organism-based. A digest of the protocol:
as §3

Calls of active or inactive are those of the source. The rule behind the calls is not given here.

Turning to `Cc1cccc(OCCCN2CCC(O)CC2)c1C`, the result in the data set with Rattus norvegicus [1], with Rattus norvegicus [2], in the data set with Mus musculus [4], in the data set on Rattus norvegicus [6], with Rattus norvegicus [7] and in the data set with Mus musculus [18] was inactive. In addition, the outcome with Mus musculus [20], in the data set on Rattus norvegicus [23], in the data set with Rattus norvegicus [24] and in the data set with Rattus norvegicus [25] was inactive. The result with Mus musculus [3] and with Mus musculus [19] was Active. For the same molecule, the Activity result in the data set with Mus musculus [5], in the data set on Rattus norvegicus [8], in the data set on Rattus norvegicus [9], in the data set on Rattus norvegicus [10], in the data set with Rattus norvegicus [11] and with Rattus norvegicus [12] was “Non-toxic” in each case. The Activity entry with Rattus norvegicus [13], in the data set with Rattus norvegicus [14], in the data set on Rattus norvegicus [15], with Rattus norvegicus [16], in the data set on Rattus norvegicus [17] and in the data set on Mus musculus [21] was “Non-toxic” each time. Besides, the Activity entry in the data set on Mus musculus [22] is “Non-toxic”.
As for `Cc1cccc(OCCN[C@@H]2CCCC[C@H]2O)c1C` (racemic), the result in the data set with Mus musculus [3], in the data set on Mus musculus [19] and in the data set with Mus musculus [35] was Active. The outcome with Mus musculus [26], with Mus musculus [27], in the data set on Mus musculus [28], with Mus musculus [29] and in the data set on Mus musculus [20] was inactive. Further, the Activity result in the data set on Mus musculus [30] was “Non-toxic”; in the data set on Mus musculus [31] it was “Non-toxic”; with Mus musculus [32], “Non-toxic”; in the data set on Mus musculus [33] it was “Non-toxic”; in the data set with Mus musculus [34], “Toxic”; in the data set with Mus musculus [36], “Toxic”. For the same molecule, the Activity result with Mus musculus [21] is reported as “Toxic”; with Mus musculus [22], “Non-toxic”.
